According to ChEMBL document CHEMBL4706490, “New activators of eIF2α Kinase Heme-Regulated Inhibitor (HRI) with improved biophysical properties” (Eur J Med Chem, 2020):
Activity calls are given as the source filed them. The calls are words filed in the database; no cut-off is given here.

What was measured:
[1] = target: Eukaryotic translation initiation factor 2 subunit 1 (Homo sapiens) (UniProt P05198); assay: Activation of eIF2alpha (unknown origin) assessed as fold stimulation ATF-4 surrogate eIF2alpha phosphorylation at 1.25 uM cell based Dual luciferase reporter assay; details: filed as activator
Summary of the method: (§1)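 Cells stably expressing firefly and renilla luciferase reporters were treated in 96-well plates at 10, 5, 2.5 and 1.25 µM and read with a dual glow luciferase kit. The firefly/renilla (F/R) ratio of each well was normalized to vehicle (DMSO) wells on the same plate, set at 1. Dose-response curves used triplicate points fitted to a logistic sigmoidal model.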

[2] = target: Eukaryotic translation initiation factor 2 subunit 1 (Homo sapiens) (UniProt P05198); assay: Activation of eIF2alpha (unknown origin) assessed as fold stimulation ATF-4 surrogate eIF2alpha phosphorylation at 5 uM cell based Dual luciferase reporter assay; details: filed as activator; summary of the method: as §1
[3] = Antiproliferative activity against human CRL-2813 cells assessed as inhibition of cell growth measured after 5 days by SRB assay; type: functional, cell-based
Summary of the method: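 CRL-2813 cells in 96-well plates were kept for 5 days with 0.5 to 20 µM compound, then fixed in cold 10% trichloroacetic acid and stained with sulforhodamine B; bound dye absorbance was read. Percent growth was calculated as 100×[(T−T0)/(C−T0)] using day 5 treated, control and time-zero readings. IC50 is the concentration giving 50% growth inhibition.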

[4] = target: Eukaryotic translation initiation factor 2 subunit 1 (Homo sapiens) (UniProt P05198); assay: Activation of eIF2alpha in human CRL-2813 cells assessed as eIF2alpha phosphorylation at 5 uM measured after 2 hrs Western blot analysis; type: cell-based
Summary of the method: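 Adherent human melanoma CRL-2813 cells were grown in serum-containing, antibiotic-free medium to 70% confluence and exposed to 5 µM compound or vehicle for 2 hours. Cells were lysed in M-PER on ice, and protein was quantified by BCA and boiled in Laemmli buffer. Lysates were run on SDS-PAGE and immunoblotted for phospho-Ser51 eIF2α, total eIF2α and β-actin.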

[5] = target: Eukaryotic translation initiation factor 2 subunit 1 (Homo sapiens) (UniProt P05198); assay: Activation of eIF2alpha in human CRL-2813 cells assessed as increase in CHOP expression at 5 uM measured after 8 hrs Western blot analysis; type: cell-based
Summary of the method: (§2)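 CRL-2813 melanoma cells were grown in serum-containing, antibiotic-free medium to 70% confluence and treated with 5 µM compound for 8 hours. Lysates were made in M-PER on ice, protein was normalized by BCA, and samples were separated by SDS-PAGE. Blots were probed for CHOP, p27Kip1, cyclin D1 and β-actin.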

[6] = target: Eukaryotic translation initiation factor 2 subunit 1 (Homo sapiens) (UniProt P05198); assay: Activation of eIF2alpha in human CRL-2813 cells assessed as decrease in cyclin D1 expression at 5 uM measured after 8 hrs Western blot analysis; type: cell-based; summary of the method: as §2
CRL-2813 = assay: Effect on p27Kip1 expression in human CRL-2813 cells at 5 uM measured after 8 hrs Western blot analysis; type: functional, cell-based; summary of the method: as §2
MCF7 = assay: Antiproliferative activity against human MCF7 cells transfected with HRI siRNA at 0.27 to 10 uM after 3 days by SRB assay; details: dose 0.27-10 µM, time 3.0 day

Eukaryotic translation initiation factor 2 subunit 1 (Homo sapiens), sequence (P05198 whole entry): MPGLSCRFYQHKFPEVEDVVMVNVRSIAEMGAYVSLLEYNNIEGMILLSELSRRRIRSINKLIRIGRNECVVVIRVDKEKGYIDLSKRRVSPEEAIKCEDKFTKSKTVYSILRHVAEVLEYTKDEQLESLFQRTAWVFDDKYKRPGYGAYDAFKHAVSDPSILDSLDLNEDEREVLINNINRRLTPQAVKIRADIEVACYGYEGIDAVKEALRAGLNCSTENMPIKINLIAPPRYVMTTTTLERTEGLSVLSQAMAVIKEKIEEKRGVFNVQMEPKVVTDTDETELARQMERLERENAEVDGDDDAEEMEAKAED

Structure (SMILES) | fold change (FC) [1] | fold change (FC) [2] | IC50 ([3]; Homo sapiens, CRL2813, 120 h) | further results
N#Cc1cc(NC(=O)NC2CC(Oc3ccc(C(F)(F)F)cc3)C2)cc(C(F)(F)F)c1 (trans isomer) [listing 1 of 2 here] |  |  | 900 nM | 
N#Cc1ccc(NC(=O)NC2CCC(Oc3ccc(C(F)(F)F)cc3)CC2)c(F)c1 (configuration not stated) | 2.4 | 6.2 | 1400 nM | 
N#Cc1cccc(NC(=O)NC2CC(Oc3ccc(C(F)(F)F)cc3)C2)c1 (stereo in doubt; cis) [listing 1 of 2 here] |  |  |  | IC50 ([3]; crl-2813): > 10000 nM
O=C(Nc1cccc(C(F)(F)F)c1)NC1CC(Oc2ccc(C(F)(F)F)cc2)C1 (cis isomer) [listing 1 of 2 here] |  |  |  | IC50 ([3]; crl-2813): 2600 nM
N#Cc1cc(F)cc(NC(=O)NC2CC(Oc3ccc(C(F)(F)F)cc3)C2)c1 (trans isomer) | 2 | 5.3 | 2800 nM | 
N#Cc1cccc(NC(=O)NC2CCC(Oc3ccc(C(F)(F)F)cc3)CC2)c1 (configuration not stated) | 1.9 | 6.1 | 1600 nM | 
O=C(Nc1cccc(C(F)(F)F)c1)NC1CC(Oc2ccc(C(F)(F)F)cc2)C1 (cis isomer) [listing 2 of 2 here] | 1.2 | 6.2 |  | 
O=C(Nc1cccc(C(F)(F)F)c1)NC1CC(Oc2ccc(C(F)(F)F)cc2)C1 (trans isomer) [listing 1 of 2 here] | 2.4 | 6.5 |  | 
N#Cc1cccc(NC(=O)NC2CC(Oc3ccc(C(F)(F)F)cc3)C2)c1 (stereo in doubt; cis) [listing 2 of 2 here] | 1.1 | 0.9 |  | 
N#Cc1cc(NC(=O)NC2CC(Oc3ccc(C(F)(F)F)cc3)C2)cc(C(F)(F)F)c1 (trans isomer) [listing 2 of 2 here] | 4.4 | 10 |  | Activity (MCF7): inactive; Activity ([4]; filed as activator): Active; Activity ([5]; filed as activator): Active; Activity ([6]; filed as activator): Active; Activity (CRL-2813): inactive
N#Cc1cc(NC(=O)NC2CC(Oc3ccc(C(F)(F)F)cc3)C2)cc(C(F)(F)F)c1 (cis isomer) | 4.3 | 8.4 |  | 
N#Cc1cccc(NC(=O)NC2CC(Oc3ccc(C(F)(F)F)cc3)C2)c1 (stereo in doubt; trans) [listing 1 of 2 here] | 1.6 | 3.5 |  | 
Cc1ccc(F)cc1NC(=O)NC1CC(Oc2ccc(C(F)(F)F)cc2)C1 (configuration not stated) | 0.7 | 1.4 | > 10000 nM | 
O=C(Nc1cccc(C(F)(F)F)c1)NC1CC(Oc2ccc(C(F)(F)F)cc2)C1 (trans isomer) [listing 2 of 2 here] |  |  | 3400 nM | 
N#Cc1cccc(NC(=O)NC2CC(Oc3ccc(C(F)(F)F)cc3)C2)c1 (stereo in doubt; trans) [listing 2 of 2 here] |  |  |  | IC50 ([3]; crl-2813): 4900 nM
N#Cc1cc(NC(=O)NC2CCC(Oc3ccc(C(F)(F)F)cc3)CC2)cc(C(F)(F)F)c1 (configuration not stated) | 5.7 | 13.8 | 350 nM | Activity (MCF7): inactive; Activity ([4]; filed as activator): Active; Activity ([5]; filed as activator): Active; Activity ([6]; filed as activator): Active; Activity (CRL-2813): inactive
N#Cc1cc(F)cc(NC(=O)NC2CCC(Oc3ccc(C(F)(F)F)cc3)CC2)c1 (configuration not stated) | 4.6 | 9.3 | 630 nM | Activity (MCF7): inactive; Activity ([4]; filed as activator): Active; Activity ([5]; filed as activator): Active; Activity ([6]; filed as activator): Active; Activity (CRL-2813): inactive

Continued, in another order:

fold change (FC) [1] | fold change (FC) [2] | Structure (SMILES) | IC50 ([3]; Homo sapiens, CRL2813, 120 h) | further results
1.2 | 7 | O=C(Nc1cccc(C(F)(F)F)c1)N[C@H]1CC[C@H](Oc2ccc(C(F)(F)F)cc2)C1 | 2500 nM | 
2.2 | 4.5 | O=C(Nc1ccc(F)c(F)c1)NC1CC(Oc2ccc(C(F)(F)F)cc2)C1 (trans isomer) | 5500 nM | 
1 | 1.5 | N#Cc1ccc(F)c(NC(=O)NC2CCC(Oc3ccc(C(F)(F)F)cc3)CC2)c1 (configuration not stated) | > 10000 nM | Activity [4]: inactive; Activity [5]: inactive; Activity [6]: inactive; Activity (CRL-2813): inactive
0.8 | 6.2 | O=C(Nc1cccc(F)c1F)NC1CC(Oc2ccc(C(F)(F)F)cc2)C1 (trans isomer) | 2300 nM | 
0.8 | 1.6 | N#Cc1cccc(NC(=O)N[C@H]2CC[C@H](Oc3ccc(C(F)(F)F)cc3)C2)c1 | 6500 nM | 
3.6 | 9.2 | O=C(Nc1cccc(C(F)(F)F)c1)NC1CCC(Oc2ccc(C(F)(F)F)cc2)CC1 (configuration not stated) | 900 nM | 
3.7 | 6.1 | N#Cc1cc(NC(=O)NC2CCC(Oc3ccc(C(F)(F)F)cc3)CC2)ccc1F (configuration not stated) | 1400 nM | 
2.9 | 5.6 | O=C(Nc1ccc(F)c(F)c1)NC1CCC(Oc2ccc(C(F)(F)F)cc2)CC1 (trans isomer) | 1300 nM | 
5.5 | 10.4 | N#Cc1ccc(NC(=O)NC2CCC(Oc3ccc(C(F)(F)F)cc3)CC2)cc1F (trans isomer) | 460 nM | Activity (MCF7): inactive; Activity ([4]; filed as activator): Active; Activity ([5]; filed as activator): Active; Activity ([6]; filed as activator): Active; Activity (CRL-2813): inactive
1.8 | 1.5 | Cc1ccc(F)cc1NC(=O)NC1CCC(Oc2ccc(C(F)(F)F)cc2)CC1 (configuration not stated) | 5300 nM | Activity ([4]; filed as activator): Active; Activity ([5]; filed as activator): Active; Activity ([6]; filed as activator): Active; Activity (CRL-2813): inactive
3.1 | 8.3 | N#Cc1cc(NC(=O)N[C@H]2CC[C@H](Oc3ccc(C(F)(F)F)cc3)C2)cc(C(F)(F)F)c1 | 1200 nM | 
2.4 | 8 | N#Cc1cc(F)cc(NC(=O)N[C@H]2CC[C@H](Oc3ccc(C(F)(F)F)cc3)C2)c1 | 1900 nM | 
1.4 | 1.3 | Cc1ccc(F)cc1NC(=O)N[C@H]1CC[C@H](Oc2ccc(C(F)(F)F)cc2)C1 | 8000 nM | 
0.9 | 3.5 | O=C(Nc1ccc(F)c(F)c1)N[C@H]1CC[C@H](Oc2ccc(C(F)(F)F)cc2)C1 | 5200 nM | 
4.7 | 9.9 | O=C(Nc1cccc(F)c1F)NC1CCC(Oc2ccc(C(F)(F)F)cc2)CC1 (configuration not stated) | 1600 nM | Activity ([4]; filed as activator): Active; Activity ([5]; filed as activator): Active; Activity ([6]; filed as activator): Active; Activity (CRL-2813): inactive
